Experimental data of several laboratories.
Protocols differ between the studies behind these lines.
Target: Serine/threonine-protein kinase ULK2 (ULK2, Homo sapiens, UniProt Q8IYT8)
One construct used (Q8IYT8 1-1036): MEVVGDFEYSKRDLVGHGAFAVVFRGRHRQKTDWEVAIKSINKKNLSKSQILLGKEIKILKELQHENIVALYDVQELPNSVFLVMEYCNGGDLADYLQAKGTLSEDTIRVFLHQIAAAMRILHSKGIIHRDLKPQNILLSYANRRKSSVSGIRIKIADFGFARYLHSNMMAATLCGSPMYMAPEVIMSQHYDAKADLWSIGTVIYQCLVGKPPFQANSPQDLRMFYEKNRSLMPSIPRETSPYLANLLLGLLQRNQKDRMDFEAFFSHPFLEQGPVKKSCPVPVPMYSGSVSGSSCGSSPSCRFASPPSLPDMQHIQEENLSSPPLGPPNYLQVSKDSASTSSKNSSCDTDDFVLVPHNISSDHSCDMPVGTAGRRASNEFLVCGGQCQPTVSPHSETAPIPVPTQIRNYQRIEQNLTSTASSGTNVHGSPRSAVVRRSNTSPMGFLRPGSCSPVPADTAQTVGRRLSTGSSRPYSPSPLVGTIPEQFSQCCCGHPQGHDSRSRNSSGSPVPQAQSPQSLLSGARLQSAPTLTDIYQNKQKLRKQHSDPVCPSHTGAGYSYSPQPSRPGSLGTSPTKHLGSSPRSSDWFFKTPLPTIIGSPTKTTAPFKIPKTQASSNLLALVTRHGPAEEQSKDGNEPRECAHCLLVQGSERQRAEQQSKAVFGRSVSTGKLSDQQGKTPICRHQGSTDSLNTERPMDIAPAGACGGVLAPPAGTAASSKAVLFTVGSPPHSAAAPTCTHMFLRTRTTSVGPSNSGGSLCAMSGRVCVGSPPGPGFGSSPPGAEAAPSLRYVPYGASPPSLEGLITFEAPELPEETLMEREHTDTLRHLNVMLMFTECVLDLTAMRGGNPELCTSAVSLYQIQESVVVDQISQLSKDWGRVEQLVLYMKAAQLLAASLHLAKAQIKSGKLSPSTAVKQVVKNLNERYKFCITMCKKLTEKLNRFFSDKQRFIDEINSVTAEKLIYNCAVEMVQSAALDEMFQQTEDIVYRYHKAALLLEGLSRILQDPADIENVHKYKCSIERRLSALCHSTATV

`O=C(NCCCN1CCOCC1)c1ccc(Nc2ncc(Cl)c(-c3ccc(Cl)s3)n2)cc1` has a remaining binding of 24% (binding, competition with immobilised ligand; 1 µM).
`C=CC(=O)N1CCC(C(=O)NCC(=O)N2CCN(c3nc(-c4cnc(N)nc4C(F)F)nc(N4CCOCC4)n3)CC2)CC1` has a remaining binding of 96% (binding, competition with immobilised ligand; 1 µM).
`NS(=O)(=O)c1cc(NC(=O)C2(c3ccccc3Cl)CC2)ccc1Oc1cccc(Cl)c1` gave a remaining binding of 100% (cell-free assay, competition with immobilised ligand; 1 µM).
`COC(=O)Nc1nc2ccc(C(=O)c3ccccc3)cc2[nH]1` has a remaining binding of 30% (cell-free assay, competition with immobilised ligand; 10 µM).
For `O=C(NS(=O)(=O)c1ccc(NCC2CCOCC2)c([N+](=O)[O-])c1)c1ccc(N2CCN(Cc3ccc(C(F)(F)F)cc3-c3ccc(Cl)cc3)CC2)cc1Oc1cnc2[nH]ccc2c1`, the remaining binding was 100% (cell-free assay, competition with immobilised ligand; 1 µM).
`C[C@H]1CCN(c2nccc(-c3cnn4ncccc34)n2)C1` gave a remaining binding of 63% (binding; 1 µM).
`O=C(Nc1c[nH]nc1C(=O)NC1CCNCC1)c1cc(F)cc(F)c1` has a remaining binding of 99% (binding, competition with immobilised ligand; 1 µM).
With `CCOC(=O)c1cc2cc(-c3cc(C(=O)NCc4ccc(C(=O)O)cc4)nn3C)ccc2[nH]1` the remaining binding was 78% (cell-free assay, competition with immobilised ligand; 0.1 µM).
With `CN(c1nccc(-c2cnn3ncccc23)n1)C1CC1` the remaining binding was 100% (binding; 1 µM).
With `COCCOc1nc(-c2ccc(Cl)nc2)nc2c1CN(C(=O)c1ncn3ccccc13)CC2` the remaining binding was 100% (cell-free assay, competition with immobilised ligand; 0.1 µM).
`COc1cnc(Nc2cccc(S(N)(=O)=O)c2)nc1N1CCN(c2ccccc2)C(=O)C1` has a remaining binding of 51% (binding, competition with immobilised ligand; 1 µM).
`FC(F)(F)Oc1cccc(-c2cnc3ccc(-c4ccncc4)nn23)c1` has a remaining binding of 78% (binding, competition with immobilised ligand; 5 µM).
`O=C(NCCCN1CCOCC1)c1ccc(Nc2nccc(-c3cc4ccccc4s3)n2)cc1` gave a remaining binding of 62% (binding, competition with immobilised ligand; 1 µM).
`CCS(=O)(=O)c1cc2cc(C[C@](O)(CC(C)(C)c3ccc(F)cc3C(N)=O)C(F)(F)F)[nH]c2cn1` gave a remaining binding of 100% (cell-free assay, competition with immobilised ligand; 1 µM).
`Nc1ncc2c(n1)-c1c([nH]c3ccc(C#CC4CC4)cc13)CCCC2` has a remaining binding of 100% (binding, competition with immobilised ligand; 1 µM).
`C[C@@H]1CN(c2ccc3ncc(-c4ccc5[nH]nc(C6CC6)c5c4)n3n2)C[C@H](C)O1` has a remaining binding of 92% (binding, competition with immobilised ligand; 50 nM).
`CN(C)c1nccc(-c2cnn3ncccc23)n1` gave a remaining binding of 100% (binding; 1 µM).
The remaining binding of `CC(C)(C)c1ccc(-c2nc(CBr)nn2-c2cccc(O)c2)cc1` is reported as 92% (cell-free assay, competition with immobilised ligand; 10 µM).
With `CCC(=O)N[C@H]1CC[C@@H](C(=O)N(C)c2ccc(-c3nc4ccccc4o3)cc2)C1` the remaining binding was 75% (cell-free assay, competition with immobilised ligand; 1 µM).
`CN(CCCC(F)(F)F)c1nccc(-c2cnn3ncccc23)n1` gave a remaining binding of 96% (binding; 1 µM).
`CNCc1ccccc1-c1csc([C@H](C)Nc2nc(C)nc3cc(OC)c(OC)cc23)c1` gave a remaining binding of 100% (cell-free assay, competition with immobilised ligand; 1 µM).
With `CC1CCCN1c1nccc(-c2cnn3ncccc23)n1` (stereo not shown) the remaining binding was 74% (binding; 1 µM).
`O=C(c1ccc(Nc2ncc(Cl)c(-c3ccc(Cl)s3)n2)cc1)N1CCC(N2CCCC2)CC1` gave a remaining binding of 31% (binding, competition with immobilised ligand; 1 µM).
`FC(F)(F)c1ccc2c(c1)nc(-c1cccnc1)n2C1CC1` has a remaining binding of 100% (cell-free assay, competition with immobilised ligand; 1 µM).
For `Cc1cnn2ncc(-c3ccnc(N(C)C)n3)c2c1`, the remaining binding was 92% (binding; 1 µM).
